# Assay results from ChEMBL document CHEMBL4007404, “Identification of High-Potency Human TLR8 and Dual TLR7/TLR8 Agonists in Pyrimidine-2,4-diamines” (J Med Chem, 2017).
# Calls of active or inactive are those of the source. The calls are words filed in the database; no cut-off is given here.
# Key:
# Format in all cases: cell-based
# [1] = target: T1, Toll-like receptor 9 (Homo sapiens) (UniProt Q9NR96); test: Activity at human TLR9 expressed in HEK293 cells co-expressing secreted alkaline phosphatase assessed as induction of NF-kappaB/AP-1 promoter activity by measuring increase in secreted alkaline phosphatase level by spectrophotometric method
# T1 sequence (whole entry): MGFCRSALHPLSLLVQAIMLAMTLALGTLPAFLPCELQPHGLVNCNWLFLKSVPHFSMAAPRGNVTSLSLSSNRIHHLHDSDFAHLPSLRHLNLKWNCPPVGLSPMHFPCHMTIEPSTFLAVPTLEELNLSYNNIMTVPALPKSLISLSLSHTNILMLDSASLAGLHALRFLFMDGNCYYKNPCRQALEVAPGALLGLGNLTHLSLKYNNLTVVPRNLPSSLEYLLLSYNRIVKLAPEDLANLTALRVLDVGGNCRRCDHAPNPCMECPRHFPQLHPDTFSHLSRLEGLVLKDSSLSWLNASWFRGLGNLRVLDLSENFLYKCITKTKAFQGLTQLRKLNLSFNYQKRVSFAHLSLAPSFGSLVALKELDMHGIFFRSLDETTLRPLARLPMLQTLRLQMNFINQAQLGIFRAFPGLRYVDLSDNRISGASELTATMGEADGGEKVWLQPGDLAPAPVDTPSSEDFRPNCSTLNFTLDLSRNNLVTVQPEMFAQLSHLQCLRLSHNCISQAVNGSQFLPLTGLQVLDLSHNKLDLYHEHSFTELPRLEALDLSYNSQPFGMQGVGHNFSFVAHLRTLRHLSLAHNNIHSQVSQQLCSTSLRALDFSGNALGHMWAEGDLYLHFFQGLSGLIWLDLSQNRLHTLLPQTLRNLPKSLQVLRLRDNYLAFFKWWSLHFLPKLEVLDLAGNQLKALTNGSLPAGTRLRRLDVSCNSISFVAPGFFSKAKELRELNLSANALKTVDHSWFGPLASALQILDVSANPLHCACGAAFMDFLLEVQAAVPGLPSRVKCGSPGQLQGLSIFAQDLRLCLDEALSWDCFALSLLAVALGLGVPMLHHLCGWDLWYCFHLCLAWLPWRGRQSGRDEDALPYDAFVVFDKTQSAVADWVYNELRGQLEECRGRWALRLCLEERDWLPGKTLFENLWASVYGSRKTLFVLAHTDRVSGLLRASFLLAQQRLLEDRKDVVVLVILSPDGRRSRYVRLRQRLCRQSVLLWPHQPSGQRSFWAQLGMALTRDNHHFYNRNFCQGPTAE
# Outline: (§1)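 HEK293 cells stably co-transfected with the relevant human TLR (2, 3, 4, 5, 7, 8 or 9) plus an NF-κB/AP-1-driven secreted alkaline phosphatase reporter, kept in selection medium. Cells at ~10⁵ cells/ml were exposed to graded concentrations of stimuli in 384-well format, liquid-handler assisted. Supernatant sAP was read at 620 nm with an alkaline phosphatase-specific chromogen.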
# Toll-like receptor 8 = target: T2, Toll-like receptor 8 (Homo sapiens, UniProt Q9NR97); test: Agonist activity at human TLR8 expressed in HEK293 cells co-expressing secreted alkaline phosphatase assessed as induction of NF-kappaB/AP-1 promoter activity by measuring increase in secreted alkaline phosphatase level by spectrophotometric method; outline: as §1
# T2 sequence (Q9NR97 whole entry): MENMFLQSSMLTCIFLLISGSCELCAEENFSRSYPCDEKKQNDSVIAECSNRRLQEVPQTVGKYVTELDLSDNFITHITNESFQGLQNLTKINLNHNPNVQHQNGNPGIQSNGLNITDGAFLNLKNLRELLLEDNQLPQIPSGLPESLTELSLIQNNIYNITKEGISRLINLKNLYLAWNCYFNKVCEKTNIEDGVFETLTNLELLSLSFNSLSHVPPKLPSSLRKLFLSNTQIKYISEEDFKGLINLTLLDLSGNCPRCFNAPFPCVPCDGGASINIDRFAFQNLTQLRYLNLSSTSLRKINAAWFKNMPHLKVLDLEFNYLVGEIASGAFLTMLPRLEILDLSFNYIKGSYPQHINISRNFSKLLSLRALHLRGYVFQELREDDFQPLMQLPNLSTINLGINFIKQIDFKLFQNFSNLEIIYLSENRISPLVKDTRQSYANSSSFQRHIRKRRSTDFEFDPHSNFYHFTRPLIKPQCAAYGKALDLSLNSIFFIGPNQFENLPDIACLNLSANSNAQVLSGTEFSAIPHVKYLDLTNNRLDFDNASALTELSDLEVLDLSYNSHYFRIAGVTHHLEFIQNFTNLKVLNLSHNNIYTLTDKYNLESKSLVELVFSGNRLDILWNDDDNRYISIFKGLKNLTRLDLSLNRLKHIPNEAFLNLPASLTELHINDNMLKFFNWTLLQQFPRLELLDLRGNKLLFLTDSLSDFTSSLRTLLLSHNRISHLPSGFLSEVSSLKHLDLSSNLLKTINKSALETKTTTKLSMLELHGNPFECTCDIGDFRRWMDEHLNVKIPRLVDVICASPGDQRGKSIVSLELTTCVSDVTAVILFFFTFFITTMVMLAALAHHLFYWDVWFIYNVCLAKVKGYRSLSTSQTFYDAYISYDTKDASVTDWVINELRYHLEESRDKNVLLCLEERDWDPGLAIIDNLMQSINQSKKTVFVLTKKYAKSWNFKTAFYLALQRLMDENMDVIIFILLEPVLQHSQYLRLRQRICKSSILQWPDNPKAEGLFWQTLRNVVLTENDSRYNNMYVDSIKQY
# [2] = target: Toll-like receptor 4 (Homo sapiens) (UniProt O00206); test: Activity at human TLR4 expressed in HEK293 cells co-expressing secreted alkaline phosphatase assessed as induction of NF-kappaB/AP-1 promoter activity by measuring increase in secreted alkaline phosphatase level by spectrophotometric method; outline: as §1
# [3] = target: Toll-like receptor 2 (Homo sapiens) (UniProt O60603); test: Activity at human TLR2 expressed in HEK293 cells co-expressing secreted alkaline phosphatase assessed as induction of NF-kappaB/AP-1 promoter activity by measuring increase in secreted alkaline phosphatase level by spectrophotometric method; outline: as §1
# [4] = target: Toll-like receptor 5 (Homo sapiens) (UniProt O60602); test: Activity at human TLR5 expressed in HEK293 cells co-expressing secreted alkaline phosphatase assessed as induction of NF-kappaB/AP-1 promoter activity by measuring increase in secreted alkaline phosphatase level by spectrophotometric method; outline: as §1
# Toll-like receptor 5 (Homo sapiens), sequence (O60602 whole entry): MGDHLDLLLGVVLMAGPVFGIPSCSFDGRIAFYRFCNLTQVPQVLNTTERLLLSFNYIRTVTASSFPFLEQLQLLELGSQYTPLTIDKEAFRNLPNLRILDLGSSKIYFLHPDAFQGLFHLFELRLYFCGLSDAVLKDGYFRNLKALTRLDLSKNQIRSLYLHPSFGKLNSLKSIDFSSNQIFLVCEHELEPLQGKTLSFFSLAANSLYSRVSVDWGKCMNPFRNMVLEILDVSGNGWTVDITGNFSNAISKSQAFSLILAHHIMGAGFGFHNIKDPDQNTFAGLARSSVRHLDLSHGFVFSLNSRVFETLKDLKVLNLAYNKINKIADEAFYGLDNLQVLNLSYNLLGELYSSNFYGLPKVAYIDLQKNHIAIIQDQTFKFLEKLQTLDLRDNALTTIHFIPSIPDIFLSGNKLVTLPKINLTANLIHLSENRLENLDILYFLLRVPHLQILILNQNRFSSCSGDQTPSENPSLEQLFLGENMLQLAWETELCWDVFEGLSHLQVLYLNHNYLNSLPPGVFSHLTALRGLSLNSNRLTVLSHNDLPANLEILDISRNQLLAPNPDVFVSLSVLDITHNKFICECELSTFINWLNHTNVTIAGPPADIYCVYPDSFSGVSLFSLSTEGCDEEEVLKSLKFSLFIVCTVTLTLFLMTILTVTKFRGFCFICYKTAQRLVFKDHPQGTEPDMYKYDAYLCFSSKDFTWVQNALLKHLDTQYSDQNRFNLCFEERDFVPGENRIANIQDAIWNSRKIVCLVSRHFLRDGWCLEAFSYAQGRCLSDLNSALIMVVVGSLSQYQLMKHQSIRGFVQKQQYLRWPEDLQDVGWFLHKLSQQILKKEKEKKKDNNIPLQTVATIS
# Toll-like receptor 4 (Homo sapiens), sequence (O00206 whole entry): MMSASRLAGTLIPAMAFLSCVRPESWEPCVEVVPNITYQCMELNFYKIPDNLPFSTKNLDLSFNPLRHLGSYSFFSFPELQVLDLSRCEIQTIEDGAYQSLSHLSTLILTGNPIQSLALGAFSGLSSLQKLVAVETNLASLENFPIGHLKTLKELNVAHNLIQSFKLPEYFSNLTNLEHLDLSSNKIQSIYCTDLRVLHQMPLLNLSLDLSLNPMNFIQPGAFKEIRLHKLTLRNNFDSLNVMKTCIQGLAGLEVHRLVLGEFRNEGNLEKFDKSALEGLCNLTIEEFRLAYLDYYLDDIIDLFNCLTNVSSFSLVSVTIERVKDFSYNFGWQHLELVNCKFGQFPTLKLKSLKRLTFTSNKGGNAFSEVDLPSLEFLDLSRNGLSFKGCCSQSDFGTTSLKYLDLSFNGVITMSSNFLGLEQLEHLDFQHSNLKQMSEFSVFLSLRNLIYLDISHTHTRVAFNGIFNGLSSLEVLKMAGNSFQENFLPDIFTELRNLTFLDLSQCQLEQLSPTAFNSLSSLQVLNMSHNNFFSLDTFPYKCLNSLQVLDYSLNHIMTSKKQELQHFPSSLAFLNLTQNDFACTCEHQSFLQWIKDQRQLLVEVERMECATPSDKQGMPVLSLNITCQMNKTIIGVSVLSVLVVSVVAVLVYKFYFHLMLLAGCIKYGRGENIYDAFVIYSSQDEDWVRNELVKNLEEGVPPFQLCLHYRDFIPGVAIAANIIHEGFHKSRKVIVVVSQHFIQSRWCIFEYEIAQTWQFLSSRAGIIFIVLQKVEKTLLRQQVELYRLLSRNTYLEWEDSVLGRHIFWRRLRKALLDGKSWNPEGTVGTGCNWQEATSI
# Toll-like receptor 2 (Homo sapiens), sequence (O60603 whole entry): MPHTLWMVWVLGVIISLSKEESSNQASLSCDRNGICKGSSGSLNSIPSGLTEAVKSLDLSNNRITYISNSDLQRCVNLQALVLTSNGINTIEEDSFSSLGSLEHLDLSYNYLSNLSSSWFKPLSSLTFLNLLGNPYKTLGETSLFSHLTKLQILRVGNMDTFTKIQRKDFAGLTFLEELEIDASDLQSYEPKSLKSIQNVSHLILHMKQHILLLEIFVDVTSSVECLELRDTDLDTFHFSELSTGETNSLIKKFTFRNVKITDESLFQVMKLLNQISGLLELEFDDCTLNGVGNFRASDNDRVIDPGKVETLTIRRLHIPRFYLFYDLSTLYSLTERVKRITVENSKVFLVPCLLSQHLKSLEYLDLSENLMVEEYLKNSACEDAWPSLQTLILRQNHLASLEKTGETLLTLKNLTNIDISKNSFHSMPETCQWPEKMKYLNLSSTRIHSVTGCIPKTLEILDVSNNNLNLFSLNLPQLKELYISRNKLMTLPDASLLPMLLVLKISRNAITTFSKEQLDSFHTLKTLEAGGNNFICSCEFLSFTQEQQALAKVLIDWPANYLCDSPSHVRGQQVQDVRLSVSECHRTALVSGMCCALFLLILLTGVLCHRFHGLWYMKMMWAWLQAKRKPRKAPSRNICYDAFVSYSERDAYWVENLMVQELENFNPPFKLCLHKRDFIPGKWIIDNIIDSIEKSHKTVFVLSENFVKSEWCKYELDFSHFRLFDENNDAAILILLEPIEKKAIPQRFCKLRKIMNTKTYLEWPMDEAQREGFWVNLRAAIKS
SMILES,Activity [1],EC50 (Toll-like receptor 8) [nM],Activity [2],Activity [3],Activity [4]
CCCCNc1nc(N)nc(C)c1CCCN(C)CCOC,inactive,203,inactive,inactive,inactive
CCCCNc1nc(N)nc(C)c1CCCN(CC)CC,inactive,254,inactive,inactive,inactive
CCCCNc1nc(N)nc(C)c1CCCN1Cc2ccccc2C1,inactive,29,inactive,inactive,inactive
CCCCNc1nc(N)nc(C)c1CCCn1ccc2ccccc21,inactive,1100,inactive,inactive,inactive
CCCCNc1nc(N)nc(C)c1CCCCN1CCOCC1,inactive,128,inactive,inactive,inactive
CCCCNc1nc(N)nc(C)c1CCCN(C)C,inactive,126,inactive,inactive,inactive
CCCCNc1nc(N)nc(C)c1CCCn1cccn1,inactive,1050,inactive,inactive,inactive
CCCCNc1nc(N)nc(C)c1CCCn1c(C)nc2ccccc21,inactive,366,inactive,inactive,inactive
CCCCNc1nc(N)nc(C)c1CCc1ccccc1,inactive,1190,inactive,inactive,inactive
CCCCNc1nc(N)nc(C)c1CCCCO,inactive,1310,inactive,inactive,inactive
CCCCNc1nc(N)nc(C)c1C,inactive,3280,inactive,inactive,inactive
C#Cc1c(C)nc(N)nc1NCCCC,inactive,4900,inactive,inactive,inactive
CCCCNc1nc(N)nc(C)c1CCCN1C(=O)c2ccccc2C1=O,inactive,453,inactive,inactive,inactive
CCCCNc1nc(N)nc(C)c1CCCN1CCCCCC1,inactive,178,inactive,inactive,inactive
CCCCNc1nc(N)nc(C)c1CCCN1CCOCC1,inactive,280,inactive,inactive,inactive
CCCCNc1nc(N)nc(C)c1CCCc1ccccc1,inactive,749,inactive,inactive,inactive
CCCCNc1nc(N)nc(C)c1CCCN1CCN(c2ccccc2)CC1,inactive,92,inactive,inactive,inactive
CCCCNc1nc(N)nc(C)c1CCCCCc1ccccc1,inactive,830,inactive,inactive,inactive
CCCCNc1nc(N)nc(C)c1C#CCN1CCOCC1,inactive,16200,inactive,inactive,inactive
CCCCNc1nc(N)nc(C)c1CCCC,inactive,780,inactive,inactive,inactive
CCCCNc1nc(N)nc(C)c1CCCn1cncn1,inactive,1050,inactive,inactive,inactive
CCCCNc1nc(N)nc(C)c1CCCN1CCNCC1,inactive,500,inactive,inactive,inactive
CCCCNc1nc(N)nc(C)c1CCCC1CCCCC1,inactive,–,inactive,inactive,inactive
CCCC#Cc1c(C)nc(N)nc1NCCCC,inactive,5000,inactive,inactive,inactive
CCCCNc1nc(N)nc(C)c1CCCN1CCN(C(=O)OC(C)(C)C)CC1,inactive,300,inactive,inactive,inactive
CCCCNc1nc(N)nc(C)c1CCCC(C)(C)O,inactive,1220,inactive,inactive,inactive
CCCCNc1nc(N)nc(C)c1C#C[Si](C)(C)C,inactive,9240,inactive,inactive,inactive
CCCCNc1nc(N)nc(C)c1CCC(C)(C)O,inactive,3140,inactive,inactive,inactive
CCCCNc1nc(N)nc(C)c1CCCN1CCCCC1,inactive,133,inactive,inactive,inactive
CCCCNc1nc(N)nc(C)c1C#CCc1ccccc1,inactive,–,inactive,inactive,inactive
